Test results published in PMC12099175 (Chemistry (Weinheim an Der Bergstrasse, Germany), 2025).
“Also recorded” adds a separate entry of the source. No end group written: not given here.

Assays:
Assay type in all cases: physicochemical
[1] = AFM surface morphology of amyloid fibrils; settings: 1.5 mg/mL, pH 3.8, 24 h mixing at 37 °C, 5 µL dried on mica
Outline: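 Hexapeptide at a final 1.5 mg/mL, pH 3.8, was stirred at 500–600 rpm at 37 °C for 24 h. This was the same stock used for FTIR and ECD. The 24-h solution was dropped on freshly cleaved mica and vacuum-dried for 24 h. Images were taken in dynamic mode near densely packed areas, with a 10×10 µm window and 512 pixels per line.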

[2] = Amyloid formation monitored by time-dependent far-UV ECD spectroscopy; settings: for amyloidogenicity overall (in words): all tested conditions (H2O, 10% EtOH, 50% MeOH), FTIR, AFM; for amyloidogenicity overall (in words) / amyloid formation in 10% EtOH (in words) / amyloid formation in 50% MeOH (in words): ECD; for amyloid formation in 10% EtOH (in words): 10% EtOH:90% H2O (ε = 68.742); for amyloid formation in 10% EtOH (in words) / time to form amyloid in 50% MeOH / amyloid formation in 50% MeOH (in words) / time to form β-sheets / B-type ECD spectrum in water: 37 °C; for amyloid formation in 10% EtOH (in words) / amyloid formation in 50% MeOH (in words) / time to form β-sheets / B-type ECD spectrum in water: stirred 500–600 rpm; for time to form amyloid in 50% MeOH / amyloid formation in 50% MeOH (in words): 50% MeOH:50% H2O (ε = 51.347); for time to form amyloid in 50% MeOH: stirred; for time to form amyloid in 50% MeOH / time to form β-sheets / B-type ECD spectrum in water: ECD read-out; for time to form β-sheets / B-type ECD spectrum in water: 100% H2O
Outline: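 Peptides were dissolved at 0.15–1.50 mg/mL in water, 10% EtOH or 50% MeOH. Concentration was set by A280 of 5-fold dilutions (ε Tyr 1280, Trp 5690 M⁻¹ cm⁻¹), with pH adjusted by NaOH/HCl. Samples were stirred at 500–600 rpm, 37 °C, and measured directly at 0–168 h. Spectra covered 185–260 nm, 0.1 mm cell, 25 °C, three scans averaged, solvent-subtracted, Savitzky–Golay smoothed, and converted to mean residue ellipticity.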

[3] = Water solubility / peptide concentration needed for amyloid formation; settings: pure water

In the case of GNNQQNY [GNNQQNY, reference compound], the “AFM morphology (in words)” value [1] is reported as “Fibrillar amyloid formation”.

For LNIQWL [LNIQWL], the “amyloidogenicity overall (in words)” value [2] was “remains amyloidogenic” and the “AFM morphology (in words)” value [1] was “granular”.

For LNQQNY [LNQQNY], the “amyloid formation in 10% EtOH (in words)” value [2] was “forms amyloid very slowly”, the “time to form amyloid in 50% MeOH” value [2] was ≤ 24 h and the “amyloidogenicity overall (in words)” value [2] was “highly amyloidogenic”.

In the case of LYIQNL [LYIQNL], the “amyloid formation in 10% EtOH (in words)” value [2] is reported as “form amyloid”, the “amyloid formation in 50% MeOH (in words)” value [2] is reported as “form amyloid” and the “amyloidogenicity overall (in words)” value [2] is reported as “highly amyloidogenic”.

For LYIQNY [LYIQNY], the “water solubility (in words)” value [3] was “water‐soluble”, the “amyloid formation in 10% EtOH (in words)” value [2] was “rapid amyloid formation” and the “amyloid formation in 50% MeOH (in words)” value [2] was “rapid amyloid formation; also recorded: faster assembly”. For the same substance, the “amyloidogenicity overall (in words)” value [2] was “highly amyloidogenic”.

In the case of LYIQWL [LYIQWL], the “amyloid formation in 10% EtOH (in words)” value [2] is reported as “form amyloid”, the “amyloid formation in 50% MeOH (in words)” value [2] is reported as “form amyloid” and the “time to form β-sheets / B-type ECD spectrum in water” value [2] is reported as 1 h. The “amyloidogenicity overall (in words)” value [2] was “highly amyloidogenic” and the “AFM morphology (in words)” value [1] was “Fibrillar amyloid formation”.

With LYQQNY [LYQQNY] the “amyloid formation in 10% EtOH (in words)” value [2] was “Amyloid formation is confirmed”, the “amyloid formation in 50% MeOH (in words)” value [2] was “Amyloid formation is confirmed” and the “ECD mean residue ellipticity Θ, positive maximum at 208 nm” value ([2]; B-type spectrum after 24 hours) was “~+57000 deg cm^2 dmol^−1”. The “amyloidogenicity overall (in words)” value [2] was “highly amyloidogenic”.

For NNIQWL [NNIQWL], the “amyloidogenicity overall (in words)” value [2] was “did not form amyloid under any of the tested conditions” and the “AFM morphology (in words)” value [1] was “no evidence of filament formation”.

With NNQQNL [NNQQNL] the “amyloid formation in 50% MeOH (in words)” value [2] was “very slow amyloid formation” and the “AFM morphology (in words)” value [1] was “empty AFM image”.

In the case of NNQQNY [NNQQNY], the “water solubility (in words)” value [3] is reported as “highly water‐soluble”, the “amyloid formation in 10% EtOH (in words)” value [2] is reported as “preventing amyloid formation” and the “ECD mean residue ellipticity Θ at 202 nm” value ([2]; 50% MeOH, B-type signal) is reported as ~53000 deg cm^2 dmol^−1. For the same substance, the “amyloid formation in 50% MeOH (in words)” value [2] was “β‐sheets formed; also recorded: forms amyloid in 50% MeOH”, the “time to form amyloid in 50% MeOH” value [2] was “within hours; also recorded: a few hours” and the “amyloidogenicity overall (in words)” value [2] was “highly amyloidogenic”. For the same substance, the “AFM morphology (in words)” value [1] was “Fibrillar amyloid formation”.

For NNQQWL [NNQQWL], the “amyloid formation in 50% MeOH (in words)” value [2] was “No amyloid formation was observed”, the “time to form β-sheets / B-type ECD spectrum in water” value [2] was > 144 h and the “amyloidogenicity overall (in words)” value [2] was “resists amyloid formation”. The “AFM morphology (in words)” value [1] was “no detectable structures”.
